Measurements published in publication PMC8809394 (Chemical Science, 2022).
Where a chain is given by its changes, count along the chain named. Values joined by “and” are separate entries in the source; they are usually repeats but may differ in a detail not shown here. Equal values may be shown once.

Legend:
Luminescence lifetime = format: physicochemical; conditions: MQ H2O; λexc 450 nm, λem 620 nm; covalent ArMs 50 μM
[1] = molecular target: T1, POPWT (prolyl oligopeptidase) (Pyrococcus furiosus, UniProt Q51714); experiment: Luminescence lifetime titration, cofactor binding to POPWT; conditions: for Kd: POPWT 0-300 μM, cofactor 5 μM, MQ H2O (+/- 0.5% ACN); for Δ lifetime (free vs. bound cofactor): non-covalent binding to POPWT
T1 sequence (Q51714 1-616): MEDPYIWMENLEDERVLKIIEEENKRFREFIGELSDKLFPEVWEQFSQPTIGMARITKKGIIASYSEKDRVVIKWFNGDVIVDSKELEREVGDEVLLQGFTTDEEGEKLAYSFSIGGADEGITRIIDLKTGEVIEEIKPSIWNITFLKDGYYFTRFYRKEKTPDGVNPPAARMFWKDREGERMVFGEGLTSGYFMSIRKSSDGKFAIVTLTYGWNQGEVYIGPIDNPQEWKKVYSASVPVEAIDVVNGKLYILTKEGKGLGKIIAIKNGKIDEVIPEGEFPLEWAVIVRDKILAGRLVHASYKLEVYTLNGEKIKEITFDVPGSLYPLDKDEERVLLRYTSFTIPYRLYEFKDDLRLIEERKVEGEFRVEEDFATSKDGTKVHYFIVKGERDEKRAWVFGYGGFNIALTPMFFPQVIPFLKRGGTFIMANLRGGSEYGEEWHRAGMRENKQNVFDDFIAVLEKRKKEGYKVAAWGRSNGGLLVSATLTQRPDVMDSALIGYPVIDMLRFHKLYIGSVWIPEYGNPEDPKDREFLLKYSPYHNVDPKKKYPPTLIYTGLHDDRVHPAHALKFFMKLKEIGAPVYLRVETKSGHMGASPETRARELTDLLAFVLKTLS
Outline: (§1)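 Non-covalent binding is measured by luminescence lifetime titration of the Ru(Bpy)3 2+-type cofactor against Pyrococcus furiosus prolyl oligopeptidase scaffold variants. Kd comes from the titration. Δ lifetime is the lifetime difference between free and bound cofactor. Each plotted point is a single measurement. Error bars are standard deviations from single-exponential tail fitting of the decay data.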

[2] = molecular target: T2, POPNeut (prolyl oligopeptidase variant) (Pyrococcus furiosus, UniProt Q51714, G99A/K255A/R198A/R338A/R55A/W142A/Y326A); experiment: Luminescence lifetime titration, cofactor binding to POPNeut
T2 sequence (Q51714 1-616 R55A/G99A/W142A/R198A/K255A/Y326A/R338A): T1 sequence (Q51714 1-616) with R55A, G99A, W142A, R198A, K255A, Y326A, R338A
Outline: as §1

[3] = molecular target: T3, POPNeg (prolyl oligopeptidase variant) (Pyrococcus furiosus, UniProt Q51714, G99D/K255A/R198A/R338A/R55A/W142D/Y326D); experiment: Luminescence lifetime titration, cofactor binding to POPNeg; conditions: non-covalent binding to POPNeg
T3 sequence (Q51714 1-616 R55A/G99D/W142D/R198A/K255A/Y326D/R338A): T1 sequence (Q51714 1-616) with R55A, G99D, W142D, R198A, K255A, Y326D, R338A
Outline: as §1

BSA = BSA (Bos taurus, UniProt P02769); experiment: Luminescence lifetime titration with BSA; format: binding; conditions: 3a 5 μM, BSA in MQ H2O
[4] = deoxygenated acetonitrile ref 5,8; cited from earlier work

Sequence of BSA (P02769 25-607): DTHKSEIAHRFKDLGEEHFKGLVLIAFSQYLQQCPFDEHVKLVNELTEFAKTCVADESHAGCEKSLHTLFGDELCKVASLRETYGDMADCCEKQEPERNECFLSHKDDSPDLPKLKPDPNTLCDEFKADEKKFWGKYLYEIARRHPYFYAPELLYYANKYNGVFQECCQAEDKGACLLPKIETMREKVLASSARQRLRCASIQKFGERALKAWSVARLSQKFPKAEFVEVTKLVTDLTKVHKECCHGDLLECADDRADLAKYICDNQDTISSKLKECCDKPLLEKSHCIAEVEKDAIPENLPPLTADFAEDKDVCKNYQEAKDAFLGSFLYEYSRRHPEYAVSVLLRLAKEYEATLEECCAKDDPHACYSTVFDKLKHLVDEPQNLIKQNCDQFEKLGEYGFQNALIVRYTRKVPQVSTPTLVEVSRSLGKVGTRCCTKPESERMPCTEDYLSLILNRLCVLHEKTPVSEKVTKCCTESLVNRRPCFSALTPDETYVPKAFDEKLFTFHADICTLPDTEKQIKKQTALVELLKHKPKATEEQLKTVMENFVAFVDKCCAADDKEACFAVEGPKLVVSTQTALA

| SMILES | Lifetime (luminescence) (Luminescence lifetime) [ns] | Kd [1] | Δ lifetime (free vs. bound cofactor) [1] [ns] | Kd ([2]; POPNeut 0-300 μM, cofactor 5 μM, MQ H2O) | Δ lifetime (free vs. bound cofactor) ([2]; non-covalent binding to POPNeut) [ns] | Δ lifetime (free vs. bound cofactor) [3] [ns] | binding to BSA (BSA) | binding to BSA (BSA; listed as Ru(Bpy)3^2+) | luminescence lifetime [4] [ns] |
| --- | --- | --- | --- | --- | --- | --- | --- | --- | --- |
| [Cl-].[Cl-].[Ru+2].c1ccc(-c2ccccn2)nc1.c1ccc(-c2ccccn2)nc1.c1ccc(-c2ccccn2)nc1 [3a, Ru(Bpy)3^2+] | 573 | 28 µM and 28.3 µM | 96 | 1.7 µM and 1.65 µM | 166 | 183 | minimal non-specific binding affinity | negligible binding | 930 |
| [Ru+2].c1ccc(-c2ccccn2)nc1.c1ccc(-c2ccccn2)nc1.c1ccc(-c2ccccn2)nc1 [3b] | – | 30 µM and 30.1 µM | 110 | – | – | – | – | – | – |
| O=C([O-])c1ccnc(-c2cc(C(=O)[O-])ccn2)c1.[Ru+2].c1ccc(-c2ccccn2)nc1.c1ccc(-c2ccccn2)nc1 [3d] | – | 30 µM and 29.5 µM | 35 | – | – | 125 | – | – | – |
